# Laboratory results from ChEMBL document CHEMBL1125251, “4'-Hydroxy-3-methoxyflavones with potent antipicornavirus activity” (J Med Chem, 1991).
# How the values were obtained:
# [1] = Cytotoxic dose at which 50% growth of normal cells is inhibited; assay type: cell-based; details: chlorocebus sabaeus, Vero cells; read-out: CyD50
# Outline: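 Cell-growth cytotoxicity in Vero cells or human skin fibroblasts. Serial 2-fold dilutions in M-199 with 6% newborn calf serum were added in quadruplicate to 10⁶ cells and held 6 days at 37 °C. Cells were trypsinized, counted and reseeded with compound, repeated five times. Generation time was calculated per concentration. CyD50 = lowest concentration at least doubling generation time versus untreated cells.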
# [2] = test system: Enterovirus C; assay: The ratio of the poliovirus viral titer of the virus control (reduction factor) to the viral titer in the presence of the maximal non-toxic dose (RF MNTD); assay type: functional
# Outline: (§1)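 Poliovirus type 1 Brunhilde 1A/S3 in Vero monolayers. Serial 10-fold virus dilutions adsorbed 1 h at 37 °C, then serial 2-fold compound dilutions were added. Incubated at 37 °C and scored for CPE by light microscopy, with a 3-day readout. Titer reduction is control/treated TCD50/mL. ED99 is the minimum concentration inhibiting 99% of virus. Virus, cell and compound controls were included.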
# [3] = test system: Enterovirus C; assay: Maximal non-toxic dose (MNTD) that shows antiviral activity.; assay type: functional
# Outline: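 End-point titration. Poliovirus type 1 Brunhilde was run in Vero cells at 37 °C with a 3-day read. Rhinovirus 15 was run in human skin fibroblasts at 33 °C with a 7-day read. Monolayers got serial 10-fold virus dilutions and adsorbed 1 h at 37 °C, then serial 2-fold compound dilutions (DMSO stock in maintenance medium). CPE was read by light microscopy. RF = control titer (TCD50/mL) / titer at maximal nontoxic dose.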
# [4] = test system: Enterovirus C; assay: Minimum drug concentration at which 99% of the polio virus is inhibited; assay type: functional; outline: as §1
# [5] = test system: Enterovirus C; assay: Minimal dose which produces titer reduction at 10 ug/mL (mD RF10e3); assay type: functional
# [6] = Therapeutic Index measured as the ratio of CyD50(polio) / ED99(polio) values; assay type: organism-based; details: enterovirus c; read-out: Therapeutic index 99
# Outline: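 TI99 = CyD50/ED99 for poliovirus. ED99 came from end-point titration in Vero cells at 37 °C over 3 days. CyD50 came from Vero cell growth: 10⁶ cells were given serial 2-fold compound dilutions in quadruplicate for 6 days at 37 °C, then trypsinized, counted and reseeded, repeated five times. Generation time was calculated per concentration.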
# [7] = test system: Human rhinovirus sp.; assay: Minimum drug concentration at which 99% of the rhino virus is inhibited.; assay type: functional
# Outline: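 End-point titration with rhinovirus type 15 on human skin fibroblast monolayers. Cells were infected with serial 10-fold virus dilutions and allowed 1 h adsorption at 37 °C. Serial 2-fold compound dilutions were then added and plates incubated at 33 °C. CPE was read daily by light microscopy for at least 1 week, titres as TCD50/mL. ED99 = minimum concentration inhibiting 99% of virus.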
# [8] = test system: Human rhinovirus sp.; assay: Cytotoxic dose at which 50% growth of normal cells is inhibited against rhino virus infection.; assay type: functional
# Outline: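 Human skin fibroblasts, 10⁶ cells per flask, given serial 2-fold dilutions in quadruplicate in M-199 with 6% newborn calf serum and held 6 days at 37 °C. Cells were trypsinized, counted in a chamber and reseeded with compound over five repeat cycles. CyD50 = lowest concentration at least doubling cell generation time relative to untreated control.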
# [9] = Therapeutic Index measured as the ratio of CyD50 (rhino) / ED99 (rhino) values.; details: read-out: Therapeutic index 99
# Outline: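 TI99 = CyD50/ED99 for rhinovirus 15. ED99 came from end-point titration in human skin fibroblasts at 33 °C over 7 days. CyD50 came from fibroblast growth: 10⁶ cells were given serial 2-fold compound dilutions in quadruplicate for 6 days at 37 °C, then counted and reseeded, repeated five times. Generation time was calculated per concentration.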
SMILES,CC50 [1] [µg/mL],Reduction factor [2],Max non-toxic dose [3] [µg/mL],ED99 [4] [µg/mL],Minimal dose [5] [µg/mL],selectivity ratio [6],ED99 [7] [µg/mL],CyD50 [8] [µg/mL],selectivity ratio [9]
COc1cc(O)c2c(=O)c(OC)c(-c3ccc(O)c(OC)c3)oc2c1 [PACHYPODOL],25,1000000,20,2.5,0.5,10,,,
Cc1ccc2c(=O)c(Cl)c(-c3ccc(O)cc3)oc2c1,50,,,,,,20,50,
COc1c(-c2ccc(O)cc2)oc2cc(O)cc(O)c2c1=O [ISOKAEMPFERIDE],10,1000000,10,0.2,0.25,50,,,
COc1ccc2c(=O)c(OC)c(-c3ccc(O)cc3)oc2c1,> 50,,50,2.5,2.5,> 20,10,>50,> 5
COc1c(-c2ccc(O)cc2)oc2cccc(OC)c2c1=O,150,,10,10,5,15,15,150,10
COc1c(-c2ccc(OC(C)=O)c(OC(C)=O)c2)oc2cc(OC(C)=O)cc(OC(C)=O)c2c1=O,,1000000,>50,,2,,,,
COc1c(-c2ccc(O)cc2)oc2cc(I)ccc2c1=O,20,10000,10,4,10,5,<1000,20,
COc1c(-c2ccc(O)cc2)oc2cc(C(C)C)ccc2c1=O,,,25,,,,,,
COc1c(-c2ccc(O)cc2)oc2cc(Br)ccc2c1=O,30,10,30,>30,,< 1,,,
COc1ccc(-c2oc3cc(O)cc(O)c3c(=O)c2OC)cc1 [ERMANIN],50,,10,5,5,10,,,
"COc1ccc(-c2oc3c(OC)c(OC)c(OC)c(OC)c3c(=O)c2OC)cc1OC [3,5,6,7,8,3',4'-HEPTAMETHOXYFLAVONE]",,100000,50,,25,,,,
COc1c(-c2ccc(O)cc2)oc2cc(C)ccc2c1=O,25,,25,2,4,12.5,25,25,1
COc1ccc(-c2oc3ccc(OC)cc3c(=O)c2OC)cc1,100,,50,,,2,50,100,
Cc1ccc2c(=O)c(C)c(-c3ccc(O)cc3)oc2c1,100,,,,,,25,100,
COc1ccc2oc(-c3ccc(O)cc3)c(OC)c(=O)c2c1,200,,50,25,,8,,,
COc1ccc(-c2oc3cc(C)ccc3c(=O)c2OC)cc1,,1,100,,,,,,
COc1ccc(-c2oc3c(OC)c(O)cc(O)c3c(=O)c2OC)cc1,,1,>10,,,,,,
COc1c(-c2ccc(O)cc2)oc2ccc(C)cc2c1=O,75,,12,5,,15,<1000,75,
COc1c(-c2ccc(O)c(O)c2)oc2cc(O)cc(O)c2c1=O [3-O-METHYLQUERCETIN],5,1000000,20,0.3,0.5,16.7,,,
COc1ccc(-c2oc3cccc(OC)c3c(=O)c2OC)cc1,,1,100,,,,,,

SMILES,CC50 [1] [µg/mL],Reduction factor [2],Max non-toxic dose [3] [µg/mL],ED99 [4] [µg/mL],Minimal dose [5] [µg/mL],selectivity ratio [6],ED99 [7] [µg/mL],CyD50 [8] [µg/mL],selectivity ratio [9]
COc1ccc(-c2oc3cc(O)c(OC)c(O)c3c(=O)c2OC)cc1 [SANTIN],,1,100,,,,,,
COc1c(-c2ccc(O)cc2)oc2c(C)cc(Cl)cc2c1=O,50,1,25,>50,,< 1,,,
COc1ccc(-c2oc3c(OC)c(OC)cc(O)c3c(=O)c2OC)cc1,,,7.5,,,,,,
COc1c(-c2ccc(O)c(O)c2)oc2c(OC)c(O)cc(O)c2c1=O,10,1000000,20,1.5,2,6.6,,,
COc1ccc(-c2oc3cc(OC)c(OC)cc3c(=O)c2OC)cc1OC,,10000,50,,50,,,,
COc1ccc(-c2oc3cc(O)cc(O)c3c(=O)c2OC)cc1OC,,,50,,2.5,,,,
"COc1c(O)cc2oc(-c3ccc(O)cc3)c(OC)c(=O)c2c1O [3,6-DIMETHOXY KAEMPFEROL]",25,100000,20,0.5,1,50,,,
COc1c(-c2ccc(O)cc2)oc2ccccc2c1=O,10,100000,15,6,6,1.7,,,
Cc1ccc2c(=O)c(N)c(-c3ccc(O)cc3)oc2c1,10,,,,,,,,
COc1ccc(-c2oc3c(OC)c(OC)c(OC)c(O)c3c(=O)c2OC)cc1OC,,10000,50,,50,,,,
COc1c(-c2ccc(O)cc2)oc2c(OC)cccc2c1=O,25,1000000,50,20,2.5,1.25,,,
COc1ccc(-c2oc3ccc(O)cc3c(=O)c2OC)cc1,,1,100,,,,,,
COc1c(-c2ccc(O)cc2)oc2ccc(Cl)cc2c1=O,100,,100,6,1.5,16.7,<1000,100,
COc1cc(O)c2c(=O)c(OC)c(-c3ccc(O)c(O)c3)oc2c1,10,1000000,10,0.3,0.5,33.3,,,
COc1c(-c2ccc(O)cc2)oc2ccc(C(C)C)cc2c1=O,10,,5,5,,2,10,10,1
COc1ccc(-c2oc3cc(OC)cc(O)c3c(=O)c2OC)cc1,,1,>50,,,,,,
COc1c(-c2ccc(Cl)cc2)oc2cc(C)ccc2c1=O,100,1,25,<1000,,,,,
COc1c(-c2ccc(O)cc2)oc2cc(F)ccc2c1=O,25,1000,10,10,,2.5,,,
COc1cc(O)c2c(=O)c(OC)c(-c3ccc(OC)c(OC)c3)oc2c1 [RETUSIN],,1,>50,,,,,,
